Tests used:
Format in all cases: functional
[1] = Growth inhibition of human RXF393 cells after 48 hrs by sulforhodamine B assay; details: RXF 393, 48 h
Summary of the method: (§1)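 NCI 60-cell-line panel (nine tumour subpanels), five-dose format: 10-fold dilutions from 10^-4 to 10^-8 M, 48 h continuous exposure, SRB protein stain. Percent growth at each level is derived from time-zero, untreated control and treated absorbances. GI50 is the concentration where [(Ti−Tz)/(C−Tz)]×100 = 50. Values outside the tested range are reported as above or below the limit.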

KM12 = experiment: Growth inhibition of human KM12 cells after 48 hrs by sulforhodamine B assay; details: KM12, 48 h; summary of the method: as §1
BT-549 = experiment: Growth inhibition of human BT549 cells after 48 hrs by sulforhodamine B assay; details: BT-549, 48 h
Summary of the method: (§2)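 NCI full ~60 cell line panel. Five 10-fold concentrations from 10^-4 to 10^-8 M, 48 h continuous exposure, SRB protein read-out. Time-zero, control and treated absorbances give percentage growth. GI50 is the concentration where [(Ti−Tz)/(C−Tz)]×100 = 50; TGI is where Ti = Tz; LC50 is where [(Ti−Tz)/Tz]×100 = −50.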

PC-3 = experiment: Growth inhibition of human PC3 cells after 48 hrs by sulforhodamine B assay; details: PC-3, 48 h; summary of the method: as §1
[2] = Growth inhibition of human HOP92 cells after 48 hrs by sulforhodamine B assay; details: HOP-92, 48 h; summary of the method: as §2
MDA-MB-435 = experiment: Growth inhibition of human MDA-MB-435 cells after 48 hrs by sulforhodamine B assay; details: MDA-MB-435, 48 h; summary of the method: as §1
MDA-MB-231 = experiment: Growth inhibition of human MDA-MB-231 cells after 48 hrs by sulforhodamine B assay; details: MDA-MB-231, 48 h; summary of the method: as §1
DU-145 = experiment: Growth inhibition of human DU145 cells after 48 hrs by sulforhodamine B assay; details: DU-145, 48 h; summary of the method: as §2
SF-295 = experiment: Growth inhibition of human SF295 cells after 48 hrs by sulforhodamine B assay; details: SF-295, 48 h; summary of the method: as §1
A498 = experiment: Growth inhibition of human A498 cells after 48 hrs by sulforhodamine B assay; details: A498, 48 h; summary of the method: as §2
LOX IMVI = experiment: Growth inhibition of human LOXIMVI cells after 48 hrs by sulforhodamine B assay; summary of the method: as §1
[3] = Growth inhibition of human OVCAR5 cells after 48 hrs by sulforhodamine B assay; details: OVCAR-5, 48 h; summary of the method: as §1
UACC-62 = experiment: Growth inhibition of human UACC62 cells after 48 hrs by sulforhodamine B assay; details: UACC-62, 48 h
Summary of the method: (§3)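 NCI 60-cell-line panel, five-dose run at 10-fold dilutions from 10^-4 to 10^-8 M, 48 h continuous exposure. Viability by SRB protein stain. Percent growth is taken from time-zero, untreated-control and treated absorbances. GI50 is the concentration giving a 50% lower net protein increase than in control cells. TGI is taken at Ti = Tz, LC50 at a 50% loss of initial protein.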

Malme-3M = experiment: Growth inhibition of human MALME-3M cells after 48 hrs by sulforhodamine B assay; summary of the method: as §1
NCI-H322M = experiment: Growth inhibition of human NCI-H322M cells after 48 hrs by sulforhodamine B assay; summary of the method: as §1
HCT-116 = experiment: Growth inhibition of human HCT116 cells after 48 hrs by sulforhodamine B assay; details: HCT-116, 48 h; summary of the method: as §2
NCI-H226 = experiment: Growth inhibition of human NCI-H226 cells after 48 hrs by sulforhodamine B assay; details: NCI-H226, 48 h; summary of the method: as §1
[4] = Growth inhibition of human UACC257 cells after 48 hrs by sulforhodamine B assay; details: UACC-257, 48 h; summary of the method: as §3
K562 = experiment: Growth inhibition of human K562 cells after 48 hrs by sulforhodamine B assay; details: K562, 48 h; summary of the method: as §2
HOP-62 = experiment: Growth inhibition of human HOP62 cells after 48 hrs by sulforhodamine B assay; details: HOP-62, 48 h; summary of the method: as §2
[5] = Growth inhibition of human NCI-ADR-RES cells after 48 hrs by sulforhodamine B assay; summary of the method: as §1
[6] = Growth inhibition of human Hs 578T cells after 48 hrs by sulforhodamine B assay; summary of the method: as §2
HCT-15 = experiment: Growth inhibition of human HCT15 cells after 48 hrs by sulforhodamine B assay; details: HCT-15, 48 h; summary of the method: as §2
CCRF-CEM = experiment: Growth inhibition of human CCRF-CEM cells after 48 hrs by sulforhodamine B assay; summary of the method: as §2
SK-MEL-5 = experiment: Growth inhibition of human SK-MEL-5 cells after 48 hrs by sulforhodamine B assay; details: SK-MEL-5, 48 h; summary of the method: as §3
SW-620 = experiment: Growth inhibition of human SW620 cells after 48 hrs by sulforhodamine B assay; details: SW-620, 48 h; summary of the method: as §3
U-251 = experiment: Growth inhibition of human U251 cells after 48 hrs by sulforhodamine B assay; details: U-251, 48 h; summary of the method: as §3
SF-268 = experiment: Growth inhibition of human SF268 cells after 48 hrs by sulforhodamine B assay; details: SF-268, 48 h; summary of the method: as §1
[7] = read-out: LC50 (the source's name)

COc1ccc(-c2nnc(SCC(=O)Nc3ccc(/C(C)=N/O)cc3)n2-c2ccccc2)cc1OC
GI50 [1]: 2.56 µM | TGI [1]: 7.11 µM | CC50 [1, 7]: > 100 µM | GI50 (KM12): > 100 µM | TGI (KM12): > 100 µM | CC50 (KM12; [7]): > 100 µM | GI50 (BT-549): 13.7 µM | TGI (BT-549): > 100 µM | CC50 (BT-549; [7]): > 100 µM | GI50 (PC-3): > 100 µM | TGI (PC-3): > 100 µM | CC50 (PC-3; [7]): > 100 µM | GI50 [2]: 2.12 µM | TGI [2]: 6.42 µM | CC50 [2, 7]: > 100 µM | GI50 (MDA-MB-435): > 100 µM | TGI (MDA-MB-435): > 100 µM | CC50 (MDA-MB-435; [7]): > 100 µM | GI50 (MDA-MB-231): 4.26 µM | TGI (MDA-MB-231): 23.8 µM | CC50 (MDA-MB-231; [7]): > 100 µM | GI50 (DU-145): 24.9 µM | TGI (DU-145): > 100 µM | CC50 (DU-145; [7]): > 100 µM | GI50 (SF-295): 3.39 µM | TGI (SF-295): 37.7 µM | CC50 (SF-295; [7]): > 100 µM | GI50 (A498): 2.72 µM | TGI (A498): 46.1 µM | CC50 (A498; [7]): > 100 µM | GI50 (LOX IMVI): > 100 µM | TGI (LOX IMVI): > 100 µM | CC50 (LOX IMVI; [7]): > 100 µM | GI50 [3]: > 100 µM | TGI [3]: > 100 µM | CC50 [3, 7]: > 100 µM | GI50 (UACC-62): > 100 µM | TGI (UACC-62): > 100 µM | CC50 (UACC-62; [7]): > 100 µM | GI50 (Malme-3M): 17.2 µM | TGI (Malme-3M): > 100 µM | CC50 (Malme-3M; [7]): > 100 µM | GI50 (NCI-H322M): 4.41 µM | TGI (NCI-H322M): > 100 µM | CC50 (NCI-H322M; [7]): > 100 µM | GI50 (HCT-116): 11.3 µM | TGI (HCT-116): > 100 µM | CC50 (HCT-116; [7]): > 100 µM | GI50 (NCI-H226): 7.28 µM | TGI (NCI-H226): > 100 µM | CC50 (NCI-H226; [7]): > 100 µM | GI50 [4]: > 100 µM | TGI [4]: > 100 µM | CC50 [4, 7]: > 100 µM | GI50 (K562): > 100 µM | TGI (K562): > 100 µM | CC50 (K562; [7]): > 100 µM | GI50 (HOP-62): 2.06 µM | TGI (HOP-62): 6.8 µM | CC50 (HOP-62; [7]): > 100 µM | GI50 [5]: > 100 µM | TGI [5]: > 100 µM | CC50 [5, 7]: > 100 µM | GI50 [6]: 3.75 µM | TGI [6]: > 100 µM | CC50 [6, 7]: > 100 µM | GI50 (HCT-15): > 100 µM | TGI (HCT-15): > 100 µM | CC50 (HCT-15; [7]): > 100 µM | GI50 (CCRF-CEM): > 100 µM | TGI (CCRF-CEM): > 100 µM | CC50 (CCRF-CEM; [7]): > 100 µM | GI50 (SK-MEL-5): > 100 µM | TGI (SK-MEL-5): > 100 µM | CC50 (SK-MEL-5; [7]): > 100 µM | GI50 (SW-620): > 100 µM | TGI (SW-620): > 100 µM | CC50 (SW-620; [7]): > 100 µM | GI50 (U-251): 3.62 µM | TGI (U-251): 19.6 µM | CC50 (U-251; [7]): > 100 µM | GI50 (SF-268): 3.07 µM | TGI (SF-268): 20.3 µM | CC50 (SF-268; [7]): > 100 µM

From ChEMBL document CHEMBL3102806, “1,2,4-Triazole/oxime hybrids as new strategy for nitric oxide donors: Synthesis, anti-inflammatory, ulceroginicity and antiproliferative activities” (Eur J Med Chem, 2014)
